Compound activity (PubChem)
Most compounds without a hit are left out; they make up all but 2% or so of the library.
Ins promoter up – MIN6 insulin promoter up-regulation; MIN6 insulin promoter-GFP reporter, high-content imaging; active compounds read high; z-score at 5 µM; actives 0.3% (n = 190,000);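 active = z-score above 3 at 5 µM with at least 500 cells counted in the well; inconclusive = wells under 500 cells, flagged as cytotoxic or low count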
Dynein transport – blocks dynein driven cargo transport along microtubules. 3617.4 mouse cells, GR-EGFP nuclear translocation imaging; test concentration mostly 20 µM; stimulated with dexamethasone, 1 µM; active compounds read low. z-score, hits read low. actives 0.47% (n = 220,000);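 active = plate z-score of nuclear minus cytoplasmic receptor signal below a set negative limit, without overly bright fluorescence or cell loss, cut at about -3.5 in these data, passing the limit was not always enough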;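 note: z-score of nuclear minus cytoplasmic ring GR-EGFP intensity difference per well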
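Also added – dexamethasone, 1.0 µM final · Buffer or medium – tet-free, stripped-serum medium · Schedule – induction 48 h, compound 1 h, agonist 30 min · Detection – formaldehyde fixation, Hoechst nuclear stain, 10x automated fluorescence imaging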
Autophagy HCS – autophagy modulation, high-content screen | MEF GFP-LC3 puncta imaging; test concentration mostly 10 µM | calls only at 10 µM (by protocol) | actives 0.98% (n = 190,000) | AID 463193;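 active = percentage of spot-positive cells more than 3 SD above its plate mean, without a fluorescence outlier flag or 80% toxicity; inconclusive = no clear call, values can overlap the other calls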;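 note: spot-positive cell cutoff set from DMSO-treated cells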
HSV replic up – increases HSV replication in cells | HSV replication augmentation in cells, fold increase | maximum fold increase | actives 0.005% (n = 220,000); in the data active = maximum fold increase above about 1.5; inconclusive = no clear call, values can overlap the other calls; tested in PC3 cells
Insulin prom inh – TRM-6 insulin promoter activity inhibition; TRM-6 cells (human fetal islet line), insulin promoter-eGFP reporter, imaging; reporter expression induced with tamoxifen; inhibition, % at 2 µM; actives 0.9% (n = 130,000);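 active = inhibition above the mean plus 3 SD, with well images judged a real hit on visual review, cut at about 60% in these data, passing the limit was not always enough; inconclusive = inhibition over the cutoff but images rejected on review; inactive = inhibition not above the cutoff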
Furin inhibitor – human furin inhibition; P09958; purified furin, fluorogenic substrate cleavage; actives 0.061% (n = 220,000); AID 463115; inhibition, % at 20 µM or 30 µM; in the data active = inhibition above about 25%
Target sequence (P09958 108-714 limits assumed): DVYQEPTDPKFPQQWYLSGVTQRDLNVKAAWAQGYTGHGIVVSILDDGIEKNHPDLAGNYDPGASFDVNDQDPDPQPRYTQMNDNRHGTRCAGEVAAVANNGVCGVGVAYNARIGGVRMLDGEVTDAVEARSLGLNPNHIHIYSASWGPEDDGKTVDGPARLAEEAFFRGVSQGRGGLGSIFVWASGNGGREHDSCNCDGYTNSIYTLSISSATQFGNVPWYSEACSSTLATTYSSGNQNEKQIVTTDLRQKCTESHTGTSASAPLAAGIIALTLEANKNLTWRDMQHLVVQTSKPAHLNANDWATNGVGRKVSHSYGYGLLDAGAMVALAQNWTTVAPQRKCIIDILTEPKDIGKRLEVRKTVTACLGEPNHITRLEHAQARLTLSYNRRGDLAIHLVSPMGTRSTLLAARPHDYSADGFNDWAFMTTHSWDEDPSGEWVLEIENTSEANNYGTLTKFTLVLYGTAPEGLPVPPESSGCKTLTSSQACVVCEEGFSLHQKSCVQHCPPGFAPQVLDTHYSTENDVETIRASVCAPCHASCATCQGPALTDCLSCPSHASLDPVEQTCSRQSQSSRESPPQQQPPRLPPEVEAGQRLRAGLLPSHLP
Dynein confirm – dynein cargo transport inhibition, confirmation; shares compounds with Dynein transport; 3617.4 GR-EGFP nuclear translocation imaging, dexamethasone-induced; calls only at 20 µM; actives 69% (n = 1,000);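 active = inhibition of receptor movement into the nucleus at or above a set limit in both runs, with normal cell brightness and cell count; inconclusive = limit reached in only one run, brightness and count normal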;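 note: dexamethasone at 1 µM final in well for 30 min; nuclear minus cytoplasmic GR-EGFP mean intensity difference in channel 2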
* hit, by the source's call; i = inactive; ? = inconclusive; nt = no result shown; + = active, no number.

SMILES	Ins promoter up	Dynein transport	Autophagy HCS	HSV replic up	Insulin prom inh	Furin inhibitor	Dynein confirm
S=C(Nc1ccccc1)N1CCOCCOCCN(C(=S)Nc2ccccc2)CCOCCOCC1	-0.29	-0.22	nt	i	nt	-8	nt
COc1ccccc1N1CCc2c(C)nc3c(OC)cccc3c21	-0.71	nt	i	i	nt	-14	nt
c1ccc(OCCCCN2CCOCC2)cc1	-0.52	0.32	i	i	nt	-4	nt
Cc1ccc(C(C[N+](=O)[O-])n2nc(C)cc2C)cc1 (stereo not given)	-0.24	-5.3*	i	i	18	-23	i
O=C(NC1CCCC1)C(=O)N(c1ccccc1F)C(C(=O)NCC1CCCO1)c1cccs1 (stereo not given)	0.16	-0.72	i	i	-29	-39	nt
Cn1cc(C(=O)CCl)c2ccccc21	-1.9	-4.8*	i	i	nt	-35	+
Cc1cc(C(=O)CCl)c(C)n1-c1ccon1	-0.66	-5.6*	i	i	82*	-20	+
C=CCN1C(=O)C(C)(C)N(C(C)=O)c2ccccc21	0.53	-1.1	i	i	11	-17	nt
CCN(CC)S(=O)(=O)c1ccc(C)c(N=C=S)c1	-0.8	0.66	i	i	29	-22	nt
CCOC(=O)c1c2ccc(OCC(=O)N/N=C/c3ccc(Cl)cc3)cc2n2ccccc12	1.6	-3.8	+	nt	nt	-6	i
C=C(C)C1CC=C(C)/C(=N/NC(=O)c2ccoc2C)C1 (stereo not given)	nt	-0.45	i	i	55	-13	nt
C=CS(=O)(=O)c1sc(Cl)c(N2CCOCC2)c1[N+](=O)[O-]	0.25	-4.3*	i	i	nt	-5	+
CCC(C)NS(=O)(=O)c1ccc(NS(=O)(=O)c2ccc(F)cc2)cc1 (stereo not given)	nt	-0.66	i	i	-96	-24	nt
Cc1ccc(S(=O)(=O)N2CCOCC2)cc1NC(=O)CSc1nnnn1C	-0.8	-1.1	i	i	nt	-19	nt
O=C(CSc1cccc[n+]1[O-])Nc1cccc(S(=O)(=O)NC2=NCCCCC2)c1	0.15	0.11	i	i	nt	-13	nt
CC(C(Sc1ccccc1N)c1ccccc1)[N+](=O)[O-] (stereo not given)	-2.6	-5.5*	nt	i	nt	-18	+
Cc1ccccc1OCCSc1nc2ncnc(N)c2[nH]1	-0.46	-0.35	i	i	nt	-14	nt
CCCc1cc(=O)[nH]c(SCC(=O)NC(=O)OCC)n1	0.25	0.16	i	nt	27	-14	nt
O=C(N/N=C/c1ccc[nH]1)c1ccc(Cl)cc1	-0.04	-0.25	i	i	-43	-4	nt
Cc1cc(C)cc(N=Cc2ccc([N+](=O)[O-])s2)c1	0.43	-2.5	i	i	-100	-27	nt
Cc1ccc2cc(CN(CC3CCCO3)C(=S)NCc3ccco3)c(=O)[nH]c2c1 (stereo not given)	-0.28	-3.6*	i	i	nt	-6	i
COC(=O)c1cc(=O)n(Cc2ccc(F)cc2)c(=Nc2ccccc2)s1	0.22	-4.6*	nt	i	nt	-16	+
O=C(Cc1cccs1)Nc1nc(-c2ccc(F)cc2F)cs1	0.82	-3.5*	i	i	33	-16	i
CCCCCCN(C(=O)CCl)c1ccccc1	-0.28	-4.7*	nt	i	nt	-4	+
Cc1ccc(C(=O)/C=C/Nc2ccccc2C(N)=O)o1	0.05	-0.73	i	i	68	-17	nt
SMILES	Ins promoter up	Dynein transport	Autophagy HCS	HSV replic up	Insulin prom inh	Furin inhibitor	Dynein confirm
Cc1ccc(NN2C(=O)C=C(c3ccccc3)C2=O)cc1	-0.21	-4.5*	i	i	nt	-14	+
O=C(CSc1n[nH]c(=O)n1Cc1ccco1)Nc1ccccc1Cl	0.65	0.5	nt	i	nt	-14	nt
C=C(C)Cn1c(C)cc(C)c(S(=O)(=O)c2cccc(C)c2)c1=O	0.11	-0.4	i	i	nt	-3	nt
Cc1nc([N+](=O)[O-])c(Br)n1CC(=O)c1ccc(F)cc1	nt	-6.1*	i	i	45	-8	+
CCCCCCCCCn1c2c(c(=N)c3c1CCC3)CCC2	?	-2.1	i	i	-177	-15	nt
Cn1nc([N+](=O)[O-])c(C(C#N)c2nc3ccccc3n2C)c(Cl)c1=O (stereo not given)	-0.01	-3.6*	i	i	-6	-15	i
O=C(/C=C/c1ccccn1)c1cc(Br)ccc1O	-0.59	-4.8*	nt	i	nt	-10	+
CCn1nnnc1SCC(=O)N1CCOCC1	-0.59	0.82	i	i	-3	-5	nt
CN(C)CCCN(C(=O)CCOc1ccccc1)c1nc2c(F)cccc2s1	-0.02	-7.9*	i	i	nt	-25	+
CCNc1ccc(Br)cc(C(=O)/C=C/c2ccc(Cl)cc2Cl)c1=O	?	-5.4	i	i	-25	-21	+
O=C1CC(Sc2nnc(-c3ccccc3O)o2)C(=O)N1c1ccccc1 (stereo not given)	-0.78	-6.5*	i	nt	nt	-17	i
O=C1c2cccc3c(N4CCCCC4)ccc(c23)C(=O)N1c1ccccn1	0.23	1.3	i	nt	nt	-16	nt
COc1cc(/C=C/C(=O)c2ccc(F)cc2)cc(OC)c1OC	0.26	-4.7*	i	i	47	-12	+
O=C(CCn1c(=O)oc2ccccc21)N1CCCCCC1	0.16	-0.89	i	i	45	-8	nt
O=C1C(Cl)=C(Nc2ccc3cn[nH]c3c2)C(=O)c2ccccc21	?	-3.9*	nt	i	nt	-21	+
O=C1C=CC(=O)N1c1cccc(-c2ccccc2)c1	nt	-3.8*	nt	i	nt	-2	i
CCc1cccc(NC(=O)C(NC(=O)C2CCCCC2)C(C)C)c1 (stereo not given)	-0.05	-2.6e-05	i	i	-100	-19	nt
CCOC(=O)C(=O)Nc1ccc(OCc2ccccc2)cc1	-0.5	-0.71	i	i	nt	-28	nt
O=C(Nc1cccnc1)c1ccc(-c2cc(Cl)ccc2Cl)o1	0.34	0.36	i	i	nt	-13	nt
CC(=O)Nc1ccc(Nc2cc(C)nc3c(-c4ccc(Cl)cc4)c(C)nn23)cc1	0.32	-0.76	i	i	nt	-13	nt
Cc1ccc(-n2nnnc2Sc2ccc(S(=O)(=O)NCCN(C)C)cc2[N+](=O)[O-])cc1	?	-4*	i	i	-8	-20	+
Cc1ccc(C(=O)N/C(=C\c2ccc(-c3ccc(Cl)cc3)o2)C(=O)NCCCN(C)C)cc1	-0.13	-4.3*	i	i	nt	2	i
Cc1cc(Cl)n2c(nc3cc(F)c(F)cc32)c1C#N	0.88	-4.3*	i	i	-118	-23	+
